EP2 mod: EP2 receptor (human) modulation; P43116; EP2-expressing cells, cAMP HTRF FRET, PGE2 co-stimulation; induction, % at 25 µM; 260,000 compounds, 0.83% hits; AID 940;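 active = compounds whose cAMP rise, as percent of the full-agonist control response, exceeds 60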;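 note: rat C6 glioma line stably carrying human EP2 under a CMV promoter; the protocol text gives 20 µM as final concentration; 100% = response of wells given 1 µM PGE2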
CHO parental Ca: counter-screen: ATP calcium response change in parental CHO cells. parental CHO-K1, ATP-induced calcium, Fluo-8 fluorescence. inhibition, % at 5.6 µM. 330,000 compounds, 0.63% hits. AID 463079;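 active = inhibition above that plate's mean sample inhibition plus 3 SD, cut at about 26% in these data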;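 note: 0% = ATP-challenged DMSO wells and 100% = DMSO wells without ATP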
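test system = CHO parental line | reagent = ATP stimulus | measured by = intracellular calcium via Fluo-8 no-wash fluorescent dye | control set = ATP and no-ATP DMSO wells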
OX1R antag-1: OX1R (human) antagonism. OX1R-expressing cells, FRET antagonist read-out. 330,000 compounds, 1.8% hits. inhibition, % at 6.6 µM. AID 485270; in the data active = inhibition mostly above about 38%, no sharp cut-off; inactive = mostly below about 40%;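 note: 0% = agonist challenge alone and 100% = reference antagonist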
GPR7 antagonist: antagonists of human GPR7 (neuropeptides B/W receptor 1); P48145; GPR7-expressing cells, fluorescence antagonist assay; inhibition, % at 4.4 µM; 290,000 compounds, 1.1% hits; AID 1861; in the data active = inhibition above about 16%, passing the limit was not always enough;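 note: cells stimulated with the agonist NPW; 0% = agonist with vehicle and 100% = vehicle without agonist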
Target sequence (P48145 whole entry, looked up): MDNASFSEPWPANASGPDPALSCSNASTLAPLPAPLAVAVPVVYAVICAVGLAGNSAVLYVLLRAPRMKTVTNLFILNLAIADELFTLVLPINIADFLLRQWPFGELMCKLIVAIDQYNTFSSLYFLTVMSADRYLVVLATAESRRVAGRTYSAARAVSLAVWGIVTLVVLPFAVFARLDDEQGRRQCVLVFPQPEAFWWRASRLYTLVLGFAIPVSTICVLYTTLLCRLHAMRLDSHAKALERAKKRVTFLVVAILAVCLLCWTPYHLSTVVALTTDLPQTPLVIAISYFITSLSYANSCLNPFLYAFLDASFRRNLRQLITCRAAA
PGE2 EP2 inh: inhibitors of human EP2 prostaglandin E2 receptor; inhibition, % at 25 µM; AID 1422; C6 glioma cells expressing human EP2, cAMP TR-FRET; cells stimulated with saturating PGE2; 260,000 compounds, 0.52% hits;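 active = percent inhibition above 40 after rounding to a whole number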;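 note: rat C6 glioma host cells with rolipram phosphodiesterase inhibitor present; the protocol text gives 20 µM as final concentration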
OX1R antag-2: antagonists of human orexin 1 receptor. CHO/OX1R cells, Fluo-8 calcium fluorescence, orexin A. 330,000 compounds, 0.43% hits. inhibition, % at 5 µM. AID 434989;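 active = inhibition above its plate's threshold, mean inhibition of all tested compounds on the plate plus 3 SD, cut at about 37% in these data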;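 note: 0% = orexin A challenge wells and 100% = SB-334867-A antagonist wells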
GPR7 antag cf: confirmation of human GPR7 antagonists. inhibition, % at 4.4 µM. 2,400 compounds, 52% hits. GPR7-expressing cells, calcium fluorescence antagonist mode. shares compounds with GPR7 antagonist; in the data active = inhibition above about 24%;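 note: stimulated with the GPR7 agonist NPW; 0% = agonist plus vehicle and 100% = vehicle alone without agonist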
MCHR1 antagonist: counter-screen for GPR7 antagonists: antagonists of human MCHR1; shares compounds with GPR7 antagonist; MCHR1-expressing cells, fluorescence antagonist assay; inhibition, % at 4.4 µM; 2,400 compounds, 62% hits; in the data active = inhibition above about 22%;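 note: 0% = vehicle with agonist and 100% = vehicle without agonist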
Active calls of the source: *; nt = not tested or not shown. An excerpt weighted towards active compounds, which were near 3.7% of everything screened.

SMILES	EP2 mod	CHO parental Ca	OX1R antag-1	GPR7 antagonist	PGE2 EP2 inh	OX1R antag-2	GPR7 antag cf	MCHR1 antagonist
O=C(NCCCN1CCOCC1)c1ccc2c(c1)N(Cc1c(F)cccc1Cl)C(=O)c1ccccc1S2	nt	-19	2	25*	nt	-23	37*	12
CCOC(=O)c1nnn(-c2nonc2N)c1-c1ccccc1	2	-21	11	-4	10	-10	nt	nt
O=C(NCc1ccccc1)C1CCCN(S(=O)(=O)c2cccc3nonc23)C1 (stereo unspecified)	24	-10	55	3	9	-30	nt	nt
Cc1c(NC(=O)C(C)OC(=O)c2cc(-c3cccc4ccccc34)nc3ccccc23)c(=O)n(-c2ccccc2)n1C (stereo unspecified)	-13	-17	19	-7	9	-22	nt	nt
Cc1ccc(NC(=O)CSc2nn(-c3ccccc3)c(=S)s2)cc1S(=O)(=O)N(C)C	-41	26	42	21*	7	43	56*	68*
CN(C(=O)COC(=O)CSc1ccc([N+](=O)[O-])cc1)C1CCS(=O)(=O)C1 (stereo unspecified)	nt	-2	44	nt	nt	0	nt	nt
CCN(CC(=O)Nc1c(F)cccc1F)C(=O)CN1C(=O)c2ccccc2C1=O	nt	-4	7	nt	nt	-7	nt	nt
CC1CN(C(=O)c2ccc(NS(=O)(=O)c3ccc(C(C)(C)C)cc3)cc2)CC(C)O1 (stereo unspecified)	nt	nt	nt	33*	nt	nt	32*	42*
Oc1cccc(Nc2nc(O)c(/C=C3\C=Nc4ccccc43)s2)c1	-44	17	18	6	20	10	nt	nt
O=C(COC(=O)c1ccccc1O)Nc1ccc2ccccc2c1	nt	18	15	nt	nt	1	nt	nt
CCN(CC)CCCN=C1N[C@@H](c2cccc(F)c2)C(C(=O)OC)=C(C)N1Cc1ccccc1	nt	-15	4	nt	nt	6	nt	nt
COc1ccccc1NC(=O)Oc1cccc(OC(=O)c2ccccc2)c1	2	-16	-5	21	7	-12	10	20
CC(C)(C)NC(=O)CSc1ccc(S(=O)(=O)N2CCOCC2)cn1	nt	-3	7	nt	nt	-4	nt	nt
COc1ccc(CCC(=O)OCC(=O)c2c(N)n(CC(C)C)c(=O)n(C)c2=O)cc1	nt	44*	41	28*	nt	24	44*	60*
O=[N+]([O-])c1ccc(NC(=S)NCc2ccc(F)cc2)cc1	nt	74*	27	40*	nt	-22	59*	71*
COc1ccc(N(C)C(=O)Cc2c(C(=O)O)n(C)c3ccccc23)cc1	nt	7	-4	-17	nt	2	nt	nt
O=C(N/N=C/c1cn(-c2ccccc2)nc1-c1ccc(F)cc1)c1ccc2c(c1)OCO2	-13	12	16	-1	12	-26	nt	nt
COC(=O)c1ccc(OCC2c3cc(OC)c(OC)cc3CCN2C(=O)C2CC2)cc1 (stereo unspecified)	-5	3	9	27*	1	-19	43*	29*
O=Cc1ccccc1OCCOc1ccccc1C=O	-29	5	19	24*	9	14	12	25*
COc1cccc(CN(C)CC(=O)NCc2ccc(F)cc2)c1OC	nt	-13	9	5	nt	-25	nt	nt
CC(C)(C)C(=O)NC1(C(F)(F)F)NC(=O)N(Cc2ccccc2)C1=O (stereo unspecified)	-32	-12	20	25*	12	-23	0	9
COc1ccc(/C=C2/CC/C(=C\c3ccc(OC)c(OC)c3OC)C2=O)c(OC)c1OC	31	-15	15	23*	10	-27	-1	67*
CCOc1ccc(C(C)NC(=S)NCc2ccc(Cl)cc2)cc1 (stereo unspecified)	-49	4	13	30*	13	5	61*	70*
CCN1CCc2c(sc(NC(=O)Nc3ccc(Cl)c(Cl)c3)c2C(N)=O)C1	2	94*	24	58*	6	99*	60*	81*
CCOc1ccc(NC(=O)CCn2c(=S)oc3ccccc32)cc1	nt	-11	1	35*	nt	-24	10	6
SMILES	EP2 mod	CHO parental Ca	OX1R antag-1	GPR7 antagonist	PGE2 EP2 inh	OX1R antag-2	GPR7 antag cf	MCHR1 antagonist
CSc1cccc(NC(=O)CN(C2CCCCC2)S(C)(=O)=O)c1	-11	-7	30	28*	16	-6	9	15
COc1ccc(C2/C=C\CN(Cc3ccncc3)CC(=O)N2Cc2ccc(F)cc2)cc1 (stereo unspecified)	2	-14	21	nt	10	-26	nt	nt
O=C(O)c1ccccc1C(=O)c1ccc2c(c1)N(Cc1cccc(F)c1)C(=O)CO2	3	-24	11	-16	3	-28	nt	nt
O=S(=O)(/N=C(/c1ccccc1)N1CCCCCC1)c1ccccc1	7	-6	22	33*	3	-21	1	-1
NC(=O)CN1CCOCCOCCN(CC(N)=O)CCOCCOCC1	12	-2	28	61*	7	-11	-17	-8
O=P(Cc1ccncc1)(c1ccccc1)c1ccccc1	7	14	10	5	12	-1	nt	nt
O=C(Nc1ccccc1N1CCCC1)C1CCN(S(=O)(=O)c2ccc(F)cc2)CC1	nt	11	18	nt	nt	-16	nt	nt
Cc1ccccc1CC1(CO)CCCN(C(=O)c2cccc(Cl)c2)C1 (stereo unspecified)	-42	-14	17	18	12	-20	nt	nt
CN(C)CCNC(=O)c1ccc(Sc2ccc(Br)cc2)c([N+](=O)[O-])c1	-44	1	14	23*	20	-14	37*	42*
CCCCN1/C(=C/c2cccc[n+]2C)Sc2cc(NC(C)=O)ccc21	nt	-2	0	5	nt	-10	nt	nt
O=C(CC1C(=O)NCCN1Cc1cccc(Oc2ccccc2)c1)NCCc1ccncc1 (stereo unspecified)	0	-2	8	-8	7	-21	nt	nt
Cc1cc(-c2nc3ncccc3o2)ccc1NC(=S)NC(=O)c1ccco1	-25	10	15	-7	7	-22	nt	nt
CCN1C(=O)C(NC(C)=O)c2cc(Br)ccc21 (stereo unspecified)	10	-15	36	27	11	-23	nt	nt
Cc1ccc(-c2nc(SCC(=O)NCc3cccs3)c3ccccc3n2)cc1	5	nt	nt	nt	3	nt	nt	nt
CC(C(=O)Nc1c2c(cc3c1CCC3)CCC2)N1CCCC1 (stereo unspecified)	5	-2	11	32*	9	-14	21	28*
